Calls of active or inactive are those of the source.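 Rule for the calls, unless noted: active = inhibition above 20% together with a positive visual image hit; inconclusive = visual image hit but inhibition not above 20%; inactive = no visual image hit.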
How the values were obtained:
[1] = inhibitors of TNFa-induced NFkB p65 translocation, primary screen, imaging, HUVEC, MLSMR starter and 10KST1 sets (AID 438); conditions: HUVEC TNFa-induced p65 nuclear translocation; cell count: measured here: nuclei count (cytotoxicity indicator), at 2.08 µM; inhibition: at 2 µM, stronger effect = higher value, 0% TNFa-plus-vehicle, 100% no-TNFa wells;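 note: compound added about 3h40 before a 20 min TNFalpha stimulation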;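 for inhibition: signal is the nuclear over cytoplasmic p65 intensity ratio per well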
[2] = inhibitors of E-selectin induction by TNFa, primary screen, imaging, HUVEC, immunofluorescence, MLSMR starter and 10KST1 sets (AID 487;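 active = visually confirmed hit in the image check and inhibition above 20%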;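 for inhibition: signal is fraction of cell area covered by stained E-selectin grains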;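 for nuclei count: 100% = median nuclei count of all wells on the same plate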); conditions: HUVEC TNFalpha-induced E-selectin immunofluorescence imaging, at 2 µM; inhibition: stronger effect = higher value; nuclei count: measured here: cell number, toxicity
[3] = DUSP6 inhibitors restoring Erk phosphorylation by chemical complementation, primary imaging in DUSP6-transfected HeLa (AID 609;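 active = compounds giving at least 50% inhibition in the cell-based MKP-3 phosphatase rescue imaging test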;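 for inhibition: phospho-Erk level distribution per well compared with pooled transfected vehicle control wells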); conditions: HeLa MKP-3 transfected, phospho-Erk imaging KS statistic, at 10 µM, cells stimulated with TPA for 15 min
[4] = biological target: Dual specificity protein phosphatase 6 (Homo sapiens) (UniProt Q16828); assay: as above; conditions: HeLa MKP-3 transfected, phospho-Erk imaging KS statistic; at 10 µM; stronger effect = higher value; cells stimulated with TPA for 15 min
Sequence of Dual specificity protein phosphatase 6 (Homo sapiens) (Q16828 whole entry, looked up): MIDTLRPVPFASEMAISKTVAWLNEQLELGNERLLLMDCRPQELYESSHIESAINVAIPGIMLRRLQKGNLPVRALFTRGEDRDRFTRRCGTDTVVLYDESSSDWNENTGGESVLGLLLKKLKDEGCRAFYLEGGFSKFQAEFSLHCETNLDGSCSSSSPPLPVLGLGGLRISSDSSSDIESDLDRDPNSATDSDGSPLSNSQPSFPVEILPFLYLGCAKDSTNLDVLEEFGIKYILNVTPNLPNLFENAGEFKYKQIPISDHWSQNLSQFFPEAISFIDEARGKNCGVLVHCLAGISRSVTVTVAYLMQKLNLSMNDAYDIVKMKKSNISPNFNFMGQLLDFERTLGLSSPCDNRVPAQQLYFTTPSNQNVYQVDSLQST

[5] = biological target: Voltage-gated potassium channel subunit beta-2 (Rattus norvegicus) (UniProt P62483); assay: KvBeta enzyme negative modulators, primary screen, biochemical, NADPH fluorescence (AID 622;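 active = fluorescence slope higher than the sample average by over 3 SD, cut at about -0.22 in these data, passing the limit was not always enough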;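 note: slope of raw intensity against log time taken from 70 to 1610 s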); conditions: recombinant KvBeta, 4-cyanobenzaldehyde reduction, at 10 µM, stronger effect = higher value
Sequence of Voltage-gated potassium channel subunit beta-2 (Rattus norvegicus) (P62483 whole entry, looked up): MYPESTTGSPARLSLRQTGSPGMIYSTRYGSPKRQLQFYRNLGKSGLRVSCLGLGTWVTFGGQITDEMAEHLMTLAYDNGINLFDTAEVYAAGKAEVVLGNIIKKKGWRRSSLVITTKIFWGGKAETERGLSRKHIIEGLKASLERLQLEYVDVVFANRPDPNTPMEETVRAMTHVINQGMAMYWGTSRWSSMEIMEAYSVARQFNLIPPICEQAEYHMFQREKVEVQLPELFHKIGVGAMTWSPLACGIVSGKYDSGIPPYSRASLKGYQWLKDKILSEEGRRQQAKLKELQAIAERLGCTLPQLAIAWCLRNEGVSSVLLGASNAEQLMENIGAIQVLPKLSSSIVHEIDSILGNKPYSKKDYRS

[6] = biological target: Voltage-gated potassium channel subunit beta-2 (Rattus norvegicus) (UniProt P62483); assay: KvBeta positive modulators, primary screen, biochemical, NADPH fluorescence (AID 623;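 active = NADPH fluorescence slope more negative than the mean of all samples by about 3 SD, 99.7% confidence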;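 note: fluorescence intensity change per second fitted from 20 to 320 s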); conditions: Recombinant KvBeta, NADPH fluorescence decrease slope, 10 min; at 10 µM; stronger effect = lower value
[7] = biological target: Alpha-2C adrenergic receptor (Homo sapiens) (UniProt P18825); assay: modulators of alpha2C/GIRK thallium flux, primary screen, cell-based, HEK293 alpha2C/GIRK1/2 (AID 624;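 active = fluorescence slope after compound addition differing from the mean of all screened samples at 99.7% confidence, in either direction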;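 note: slope of fluorescence ratio to pre-addition baseline per second over 15 to 24 s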); conditions: thallium flux BTC fluorescence, at 10 µM, actives lie on both sides
Sequence of Alpha-2C adrenergic receptor (Homo sapiens) (P18825 whole entry, looked up): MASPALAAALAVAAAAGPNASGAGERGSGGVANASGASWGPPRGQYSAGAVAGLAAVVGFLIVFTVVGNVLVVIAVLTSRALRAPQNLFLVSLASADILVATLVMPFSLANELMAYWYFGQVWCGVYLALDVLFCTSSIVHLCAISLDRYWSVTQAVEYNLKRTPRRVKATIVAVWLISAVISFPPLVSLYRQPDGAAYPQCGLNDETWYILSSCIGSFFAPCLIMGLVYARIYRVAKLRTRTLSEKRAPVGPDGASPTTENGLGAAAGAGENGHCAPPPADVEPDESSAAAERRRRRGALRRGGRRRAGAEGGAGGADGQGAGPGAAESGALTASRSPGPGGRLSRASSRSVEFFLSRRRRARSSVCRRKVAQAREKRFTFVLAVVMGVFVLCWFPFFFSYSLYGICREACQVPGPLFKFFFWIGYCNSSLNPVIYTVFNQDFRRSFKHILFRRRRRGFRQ

[8] = inhibitors of larval lipid processing in zebrafish, primary screen, whole organism, PED6 fluorescence, gall bladder and intestine (AID 686;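 active = a full or partial loss of lipid-probe fluorescence in the fish gall bladder, intestine or both, judged by eye; inactive = no fluorescence loss, or compound toxic to the fish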;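 note: larvae 5 to 7 days old with five fish per well; signal comes from phospholipase A2 cleavage of quenched PED6 carried via bile; overnight exposure to compound and PED6 before scoring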); conditions: Zebrafish larvae PED6 lipid processing, fluorescence scoring; screened at 20 µM (by protocol)
Outline: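 Doses: 20 µM single dose. Test system: live zebrafish larvae aged 5-7 days, whole organism. Quantity: five larvae per well. Measured by: By-eye fluorescence microscopy. Reagent: ingested quenched lipid PED6 at 100 nM. Read-out: visual per-well fluorescence inhibition score. Times: overnight exposure of larvae to compound plus PED6.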

[9] = inhibitors of Chlamydomonas gravitaxis, primary screen, whole organism, Chlamydomonas reinhardtii, WT vs cilia-less mutant, absorbance, 96-well (AID 463189;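 active = inhibition at or above 50% relative to wild type and mutant plate controls; inactive = inhibition below 50%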;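 note: 0% = wild type cc124 cells in DMSO and 100% = ciliumless bld1 mutant cells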); conditions: OD600 absorbance, 2 days, at 10 µM, stronger effect = higher value
[10] = measured here: cell density z-score
[11] = measured here: nuclear c-Myc green intensity z-score
[12] = measured here: nuclear pErk red intensity z-score, stronger effect = higher value

| SMILES | cell count [1] | inhibition [1] | inhibition [2] | nuclei count [2] [%] | z-score [3, 10] | z-score [3, 11] | z-score [3, 12] | inhibition [4] | fluorescence slope [5] | NADPH fluorescence slope [6] | slope [7] | outcome [8] | inhibition [9] |
| --- | --- | --- | --- | --- | --- | --- | --- | --- | --- | --- | --- | --- | --- |
| CC1CN(c2oc(-c3ccccc3Cl)nc2C#N)CC(C)O1 (stereo unspecified) | 355 | -5.2% (inactive) | -154% (inactive) | 83.5 | -0.0257 | -0.411 | -1.37 | -0.159% (inactive) | -0.433 (inactive) | -9.2e-06 (inactive) | 0.00575 (inactive) | inactive | -9.38% (inactive) |
| O=C1CCC(=O)N1CNc1ccccn1 | 493 | -5% (inactive) | -53.8% (inactive) | 99.7 | -0.594 | -0.186 | -0.375 | 7.93% (inactive) | -0.495 (inactive) | -5.8e-05 (inactive) | 0.00525 (inactive) | inactive | 23.2% (inactive) |
| CCOc1cccc(-c2nnc3sc(-c4cccs4)nn23)c1 | 464 | -0.1% (inactive) | -85.6% (inactive) | 99.8 | -0.8 | 1.1 | 0.15 | -2.47% (inactive) | -0.456 (inactive) | -6.5e-05 (inactive) | 0.00982 (inactive) | inactive | 18.9% (inactive) |
| CC(Sc1nc(N2CCCCC2)c2c(c1C#N)CCCC2)C(=O)O (stereo unspecified) | 624 | 4.5% (inactive) | -96.1% (inactive) | 161 | -0.692 | 0.635 | -1.09 | 9.82% (inactive) | -0.301 (inactive) | 1.2e-06 (inactive) | 0.00467 (inactive) | inactive | -8.39% (inactive) |
| CC(O)Cn1ccccc1=N (stereo unspecified) | 352 | -2% (inactive) | -146% (inactive) | 105 | 0.162 | -0.0061 | 0.0768 | -2.29% (inactive) | -0.293 (inactive) | 7.7e-06 (inactive) | 0.00523 (inactive) | inactive | 21.9% (inactive) |
| COc1ccc2c(c1OC)C(=O)N1c3ccccc3C(=O)N(c3ccc(F)cc3)C21 (stereo unspecified) | 409 | -15.5% (inactive) | -44.4% (inactive) | 103 | -0.0624 | -0.142 | 0.819 | -1.12% (inactive) | -0.305 (inactive) | -2.1e-05 (inactive) | 0.00563 (inactive) | inactive | 6.22% (inactive) |
| COc1ccccc1N1CCN(CCCCOc2ccc(F)cc2)CC1 | 461 | -6.8% (inactive) | -62.1% (inactive) | 116 | 1.12 | -0.735 | -0.613 | 26.6% (inactive) | -0.52 (inactive) | -3.7e-05 (inactive) | 0.00493 (inactive) | inactive | 9.82% (inactive) |
| COc1ccc2c(c1OC)C(=O)N1c3ccccc3SC21 (stereo unspecified) | 540 | -6% (inactive) | -54.8% (inactive) | 205 | -1.05 | 0.152 | 0.534 | 2.46% (inactive) | -0.361 (inactive) | 1.2e-05 (inactive) | 0.00516 (inactive) | inactive | 20.5% (inactive) |
| COc1ccc(/C=N/n2cncn2)cc1CSc1ccccn1 | 302 | -17.2% (inactive) | -137% (inactive) | 114 | -0.741 | 0.803 | -0.342 | -2.29% (inactive) | -0.32 (inactive) | 9e-06 (inactive) | 0.00478 (inactive) | inactive | 27% (inactive) |
| COc1ccc(N(CN2C(=O)C3C4C=CC(C4)C3C2=O)C(=O)c2ccco2)cc1 (stereo unspecified) | 541 | 2.9% (inactive) | -74.9% (inactive) | 117 | -1.56 | 1.43 | 1.11 | 1.6e-07% (inactive) | -0.58 (inactive) | -3.5e-05 (inactive) | 0.00619 (inactive) | inactive | -8.45% (inactive) |
| COCc1[nH]nc2c1C(c1cccc(OC)c1)C(C#N)=C(N)O2 (stereo unspecified) | 637 | -2.3% (inactive) | -17.7% (inactive) | 174 | 0.403 | -0.811 | -1.74 | -2.29% (inactive) | -0.403 (inactive) | -3.7e-05 (inactive) | 0.00513 (inactive) | inactive | 2.83% (inactive) |
| c1coc(-c2nnc3sc(-c4cccs4)nn23)c1 | 471 | 2.8% (inactive) | -41.9% (inactive) | 132 | -1.75 | 0.838 | 2.17 | -13.3% (inactive) | -0.459 (inactive) | 9.9e-06 (inactive) | 0.00352 (inactive) | active; weak signal in gallbladder and intestine | 3.53% (inactive) |
| Cc1nc(SCC(=O)c2ccccc2)c(C#N)c(-c2ccco2)c1C(=O)NCc1ccco1 | 391 | 0.8% (inactive) | 17.3% (inactive) | 138 | 0.205 | -0.115 | 1.15 | 11.4% (inactive) | -0.39 (inactive) | -0.000131 (inactive) | 0.0062 (inactive) | inactive | 10.9% (inactive) |
| COc1cc(C2C3C(=O)N(c4ccccc4)C(=O)C3ON2c2ccccc2)ccc1O (stereo unspecified) | 322 | -4.2% (inactive) | -22.7% (inactive) | 171 | 0.353 | -0.666 | -0.00927 | 5.42% (inactive) | -0.418 (inactive) | -0.000156 (inactive) | 0.00862 (inactive) | inactive | -1.03% (inactive) |
| CC1(C)Cc2c(sc3c4nnnn4c4nnnn4c23)CO1 | 634 | -12.5% (inactive) | -30.9% (inactive) | 164 | 0.452 | 0.0526 | 0.417 | 20.8% (inactive) | -0.493 (inactive) | -9.6e-05 (inactive) | 0.0051 (inactive) | inactive | 27.1% (inactive) |
| CCCCNC(=O)C(C#N)c1nc2ccccc2nc1N1CCN(c2ccccc2F)CC1 (stereo unspecified) | 406 | 7.2% (inactive) | -12% (inactive) | 105 | -0.801 | -1.22 | 0.341 | -1.12% (inactive) | -0.475 (inactive) | -3.8e-05 (inactive) | 0.00688 (inactive) | inactive | 6.61% (inactive) |
| COCCn1c(N)c(C(=O)NCC2CCCO2)c2nc3ccccc3nc21 (stereo unspecified) | 564 | -8.3% (inactive) | -74.5% (inactive) | 106 | 0.365 | -2.02 | 0.128 | -11.5% (inactive) | -0.0102 (inactive) | 7e-06 (inactive) | 0.00477 (inactive) | inactive | 26.2% (inactive) |
| CC(=O)C1=C(O)C(=O)N(c2cccc(C(=O)O)c2)C1c1ccccc1F (stereo unspecified) | 545 | -2.4% (inactive) | -73.9% (inactive) | 156 | -0.336 | 0.7 | 0.539 | -9.66% (inactive) | -0.505 (inactive) | -4.6e-05 (inactive) | 0.00649 (inactive) | inactive | 3.92% (inactive) |
| O=C(Nc1ccc2c(c1)OCCO2)c1ccc(Br)o1 | 587 | 3.2% (inactive) | 6.1% (inactive) | 143 | 0.114 | -1.76 | -1.37 | -1.75% (inactive) | -0.295 (inactive) | -8.8e-06 (inactive) | 0.00481 (inactive) | inactive | 12.8% (inactive) |
| Cn1c(=O)c2c(nc(N3CCN(Cc4ccccc4)CC3)n2CC(=O)c2ccccc2)n(C)c1=O | 669 | 0.5% (inactive) | -198% (inactive) | 155 | 0.319 | -0.211 | 0.974 | 7.73% (inactive) | -0.533 (inactive) | -0.000101 (inactive) | 0.00454 (inactive) | inactive | -14.6% (inactive) |
| CC(=O)Nc1cnc2ccccc2n1 | 626 | -12.5% (inactive) | 17.9% (inactive) | 160 | -0.876 | 0.21 | 0.164 | -6.06% (inactive) | -0.397 (inactive) | -5.9e-05 (inactive) | 0.00508 (inactive) | inactive; toxic | -0.95% (inactive) |
| CC(=O)OC12CC3CC(C1)C(=NO)C(C3)C2 | 541 | -10.2% (inactive) | -145% (inactive) | 127 | 1.34 | -0.992 | -0.795 | 33.7% (inactive) | -0.512 (inactive) | -2.1e-05 (inactive) | 0.00472 (inactive) | inactive | 39.2% (inactive) |
| CC1CN(C2CCN(S(=O)(=O)Cc3ccccc3)CC2)CC(C)O1 (stereo unspecified) | 355 | -15.2% (inactive) | -254% (inactive) | 179 | 0.356 | 0.313 | 0.176 | 5.57% (inactive) | -0.391 (inactive) | -1.6e-05 (inactive) | 0.00538 (inactive) | inactive | 32.6% (inactive) |
| CNc1nc(C)c(C#N)cc1C(C)=O | 481 | -11.7% (inactive) | 8.2% (inactive) | 166 | 0.906 | -0.478 | -0.65 | 5.65% (inactive) | -0.513 (inactive) | -9.4e-05 (inactive) | 0.00563 (inactive) | inactive | 26.6% (inactive) |
| CCCSc1nc(N2CCCC2)c2c(c1C#N)CC(C)(C)OC2 | 521 | -7.7% (inactive) | -153% (inactive) | 173 | 1.7 | -1.87 | -0.14 | 36.9% (inactive) | -0.322 (inactive) | 4.6e-06 (inactive) | 0.00655 (inactive) | inactive | 9.15% (inactive) |
| O=C(c1ccc(=O)oc1)N1CCN(c2ccc(F)cc2)CC1 | 328 | -4.5% (inactive) | -1.9% (inactive) | 95.2 | -0.519 | -0.0445 | 0.228 | 17.4% (inactive) | -0.364 (inactive) | -4.3e-05 (inactive) | 0.00509 (inactive) | inactive | 31% (inactive) |
| Cc1ccccc1C(=O)c1ccc2c(c1)n(C)c(=O)n2C | 547 | -22.1% (inactive) | -296% (inactive) | 200 | 1.43 | -1.34 | 1.32 | 5.65% (inactive) | -0.512 (inactive) | -5.8e-05 (inactive) | 0.00384 (inactive) | inactive | 0.416% (inactive) |
